pIC50: −log10 of the molar value. Calls of active or inactive are those of the source. The rule behind the calls is not given here.
Assays:
[1] = biological target: T1, Lysosomal Pro-X carboxypeptidase (Mus musculus, UniProt Q7TMR0); assay: Inhibition of recombinant mouse PrCP using Mca-Ala-Pro-Lys(Dnp)-OH as substrate measured for 30 mins by continuous fluorometric assay
T1 sequence (Q7TMR0 whole entry): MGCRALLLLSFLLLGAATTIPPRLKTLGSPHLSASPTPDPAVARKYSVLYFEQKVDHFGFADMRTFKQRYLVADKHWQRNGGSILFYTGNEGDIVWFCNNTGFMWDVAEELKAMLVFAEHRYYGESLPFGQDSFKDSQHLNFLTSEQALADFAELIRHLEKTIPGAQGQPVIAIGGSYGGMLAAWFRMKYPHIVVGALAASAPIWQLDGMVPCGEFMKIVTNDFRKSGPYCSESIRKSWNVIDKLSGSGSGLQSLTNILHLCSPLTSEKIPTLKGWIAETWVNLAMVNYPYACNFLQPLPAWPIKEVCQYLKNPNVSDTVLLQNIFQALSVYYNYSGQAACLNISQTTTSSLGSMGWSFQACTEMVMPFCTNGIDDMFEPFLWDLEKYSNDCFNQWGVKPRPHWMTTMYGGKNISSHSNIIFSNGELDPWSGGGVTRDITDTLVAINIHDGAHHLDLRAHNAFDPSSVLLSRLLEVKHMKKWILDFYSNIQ

[2] = biological target: T1, Lysosomal Pro-X carboxypeptidase; assay: Inhibition of PrCP-mediated conversion of Ang3 to Ang(2-7) in mouse plasma
Summary of the method: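 Whole mouse plasma was pretreated with protease inhibitors to block non-PrCP conversion of angiotensin III. Inhibitor was then added, and the rate of conversion of AngIII to Ang(2–7) was compared with a vehicle-treated control.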

[3] = Half life in mouse at 1 mg/kg, iv and 2 mg/kg, po by LC-MS/MS analysis; format: ADME, organism-based; details: in vivo
Summary of the method: (§1)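 Mice received 1 mg/kg IV (n = 2) or 2 mg/kg PO (n = 3). The formulation was 1 mg/mL in ethanol–PEG–water (20:40:40). Blood was deproteinized with acetonitrile and drug levels were measured by LC/MS/MS. Outputs were clearance, Vd, half-life, %F and dose-normalized oral AUC.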

[4] = Oral bioavailability in mouse at 2 mg/kg by LC-MS/MS analysis; format: ADME, organism-based; details: in vivo; summary of the method: as §1
Mus musculus [5] = assay: Normalized AUC in mouse at 2 mg/kg, po by LC-MS/MS analysis; format: ADME, organism-based; design: dose 2 mg/kg, route oral; details: in vivo; summary of the method: as §1
[6] = Clearance in mouse at 1 mg/kg, iv and 2 mg/kg, po by LC-MS/MS analysis; format: ADME, organism-based; details: in vivo; summary of the method: as §1
[7] = Volume of distribution in mouse at 1 mg/kg, iv and 2 mg/kg, po by LC-MS/MS analysis; format: ADME, organism-based; details: in vivo
Summary of the method: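 Mouse PK with the compound formulated at 1 mg/mL in ethanol–PEG–water (20:40:40). Given IV at 1 mg/kg (n = 2) and PO at 2 mg/kg (n = 3). Blood concentrations were measured by LC/MS/MS after protein precipitation with acetonitrile. Volume of distribution is reported in L/kg.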

[8] = Drug uptake in wild type MDR1A expressing CF1 mouse plasma at 30 mg/kg, po after 2 hrs; format: ADME, organism-based; design: dose 30 mg/kg, route oral
Summary of the method: (§2)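 CF1 MDR1A wild-type and MDR1A(-/-) mice (n = 4 each) received a single 30 mg/kg oral dose. Plasma and brain concentrations (nM) were measured at 2 and 6 h post-dose. The brain/plasma ratio was derived for each time point.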

[9] = Drug uptake in wild type MDR1A expressing CF1 mouse plasma at 30 mg/kg, po after 6 hrs; format: ADME, organism-based; design: dose 30 mg/kg, route oral; summary of the method: as §2
[10] = Drug uptake in wild type MDR1A expressing CF1 mouse brain at 30 mg/kg, po after 2 hrs; format: ADME, organism-based; design: dose 30 mg/kg, route oral; details: read-out: Drug uptake; summary of the method: as §2
[11] = Drug uptake in wild type MDR1A expressing CF1 mouse brain at 30 mg/kg, po after 6 hrs; format: ADME, organism-based; design: dose 30 mg/kg, route oral; details: read-out: Drug uptake; summary of the method: as §2
[12] = Ratio of drug level in brain to plasma in wild type MDR1A expressing CF1 mouse at 30 mg/kg, po after 2 hrs; format: ADME, organism-based; design: dose 30 mg/kg, route oral; details: read-out: BPR; summary of the method: as §2
[13] = Ratio of drug level in brain to plasma in wild type MDR1A expressing CF1 mouse at 30 mg/kg, po after 6 hrs; format: ADME, organism-based; design: dose 30 mg/kg, route oral; details: read-out: BPR; summary of the method: as §2
[14] = Drug uptake in MDR1A knock-out CF1 mouse plasma at 30 mg/kg, po after 2 hrs; format: ADME, organism-based; design: dose 30 mg/kg, route oral; summary of the method: as §2
[15] = Drug uptake in MDR1A knock-out CF1 mouse plasma at 30 mg/kg, po after 6 hrs; format: ADME, organism-based; design: dose 30 mg/kg, route oral; summary of the method: as §2
[16] = Drug uptake in MDR1A knock-out CF1 mouse brain at 30 mg/kg, po after 2 hrs; format: ADME, organism-based; design: dose 30 mg/kg, route oral; details: read-out: Drug uptake; summary of the method: as §2
[17] = Drug uptake in MDR1A knock-out CF1 mouse brain at 30 mg/kg, po after 6 hrs; format: ADME, organism-based; design: dose 30 mg/kg, route oral; details: read-out: Drug uptake; summary of the method: as §2
[18] = Ratio of drug level in brain to plasma in MDR1A knock-out CF1 mouse at 30 mg/kg, po after 2 hrs; format: ADME, organism-based; design: dose 30 mg/kg, route oral; details: read-out: BPR; summary of the method: as §2
[19] = Ratio of drug level in brain to plasma in MDR1A knock-out CF1 mouse at 30 mg/kg, po after 6 hrs; format: ADME, organism-based; design: dose 30 mg/kg, route oral; details: read-out: BPR; summary of the method: as §2
Mus musculus [20] = assay: Terminal plasma PrCP inhibition in eDIO mouse model at 10 mg/kg, sc administered for 7 days; format: functional; details: 168 h, route subcutaneous
Mus musculus [21] = assay: Induction of weight loss in wild type PrCP expressing mouse at 30 mg/kg, sc administered for 7 days; format: functional, organism-based; design: dose 30 mg/kg
Summary of the method: (§3)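 Wild-type and PrCP knockout mice (n = 8 per group) received continuous subcutaneous infusion by pump for 7 days at 10 or 30 mg/kg. The vehicle was DMSO–1,2-propanediol (1:1 v/v). Body weight and food intake were recorded daily and compared with a vehicle group. Injection-site adverse events were noted, and terminal plasma drug concentration was measured.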

Mus musculus [22] = assay: Induction of weight loss in PrCP knock-out mouse at 30 mg/kg, sc administered for 7 days; format: functional, organism-based; design: dose 30 mg/kg; summary of the method: as §3
Mus musculus [23] = assay: Induction of weight loss in wild type PrCP expressing mouse at 10 mg/kg, sc administered for 7 days; format: functional, organism-based; design: dose 10 mg/kg; summary of the method: as §3
Mus musculus [24] = assay: Induction of weight loss in PrCP knock-out mouse at 10 mg/kg, sc administered for 7 days; format: functional, organism-based; design: dose 10 mg/kg; summary of the method: as §3
Mus musculus [25] = assay: Inhibition of wild type PrCP in mouse plasma at 30 mg/kg, sc administered for 7 days by fluorescence analysis; format: functional; details: 168 h, route subcutaneous
Mus musculus [26] = assay: Inhibition of wild type PrCP in mouse plasma at 10 mg/kg, sc administered for 7 days by fluorescence analysis; format: functional; details: 168 h, route subcutaneous
Mus musculus [27] = organism: Mus musculus; details: 10 mg/kg

SMILES: O=C(CCN1CCC(c2ccccc2)CC1)NC(c1ccncc1)c1ccc(Cl)cc1 (racemic)
- pIC50 [1]: 8.68

SMILES: O=C(CCN1CCC(c2ccccc2)CC1)NC(c1ccc(Cl)cc1)C(F)F (centres undefined)
- pIC50 [1]: 7.77
- pIC50 [2]: 7.77

SMILES: O=C(CCN1CCC(c2nc(-c3ccccn3)no2)CC1)NC(c1ccncc1)c1ccc(F)cc1 (racemic)
- pIC50 [2]: 7.82

SMILES: C[C@@H](c1ccc(-c2ccccc2)cc1)[C@H](NC(=O)C(C)(C)N)C(=O)NC(c1ccc(Cl)cc1)C(F)(F)F (mixture of isomers)
- half-life [3]: 4.4 h
- bioavailability [4]: 40%
- AUC/dose (Mus musculus [5]): 0.19 µM·kg·h/mg
- clearance [6]: 78 mL/min/kg
- Vd [7]: 24 L/kg

SMILES: C[C@H](NC(=O)[C@@H](N)[C@@H](C)c1ccc(-c2ccccc2)cc1)c1ccc(Cl)cc1
- pIC50 [1]: 7.96
- pIC50 [2]: 6.24

SMILES: C[C@H](NC(=O)CCN1CCC(c2ccccc2)CC1)c1ccc(Cl)cc1
- half-life [3]: 2.3 h
- bioavailability [4]: < 1%
- AUC/dose (Mus musculus [5]): < 0.01 µM·kg·h/mg
- pIC50 [1]: 7.27
- pIC50 [2]: 6.62
- clearance [6]: 185 mL/min/kg
- Vd [7]: 27 L/kg

SMILES: C[C@@H](c1ccc(-c2ccccc2)cc1)[C@H](NC(=O)C(C)(C)N)C(=O)N1CCC[C@H]1c1nc2cc(Cl)c(Cl)cc2[nH]1
- pIC50 [2]: 7.59
- concentration at 2 h [8]: 306 nM
- concentration at 6 h [9]: 91 nM
- concentration at 2 h [10]: 4 nM
- concentration at 6 h [11]: 3 nM
- Kp at 2 h [12]: 0.01
- Kp at 6 h [13]: 0.04
- concentration at 2 h [14]: 186 nM
- concentration at 6 h [15]: 51 nM
- concentration at 2 h [16]: 166 nM
- concentration at 6 h [17]: 185 nM
- Kp at 2 h [18]: 0.9
- Kp at 6 h [19]: 3.6

SMILES: CC(NC(=O)CCN1CCC(c2ccccc2)CC1)c1ccccc1-c1ccccc1 (centres undefined)
- pIC50 [1]: 8.24

SMILES: C[C@H](NC(=O)CCN1CCC(c2nc(-c3ccccn3)no2)CC1)c1ccc(F)cc1
- pIC50 [2]: 6.46

SMILES: O=C(CCN1CCC(c2nc(-c3ccccn3)no2)CC1)N1CCC[C@H]1c1nc2cc(Cl)c(Cl)cc2[nH]1
- pIC50 [1]: 8.40

SMILES: O=C(CCN1CCC(c2nc(-c3ccccn3)no2)CC1)NC(c1ccc(Cl)cc1)C(F)F (racemic)
- pIC50 [2]: 6.81

SMILES: CC(C)[C@H](NC(=O)CCN1CCC(c2ccccc2)CC1)c1ccc(Cl)cc1
- inhibition in vivo at 10 mg/kg (Mus musculus [20]): 65%
- Activity (Mus musculus [21]): Active
- Activity (Mus musculus [22]): Active
- Activity (Mus musculus [23]): inactive
- Activity (Mus musculus [24]): inactive
- inhibition in vivo at 30 mg/kg (Mus musculus [25]): 85%
- inhibition in vivo at 10 mg/kg (Mus musculus [26]): 87%
- pIC50 [1]: 8.28
- pIC50 [2]: 7.90
- inhibition (Mus musculus [27]): inactive

SMILES: Cn1cc(C(NC(=O)CCN2CCC(c3ccccc3)CC2)c2ccc(Cl)cc2)cn1 (racemic)
- pIC50 [1]: 7.60

SMILES: C[C@@H](c1ccc(-c2ccccc2)cc1)[C@H](NC(=O)C(C)(C)N)C(=O)NC(c1ccncc1)c1ccc(Cl)cc1 (mixture of isomers)
- half-life [3]: 3.6 h
- pIC50 [1]: 9.40
- pIC50 [2]: 8.22
- clearance [6]: 85 mL/min/kg
- Vd [7]: 21 L/kg

SMILES: O=C(CCN1CCC(c2nc(-c3ccccn3)no2)CC1)NC(c1ccc(Cl)cc1)c1ccc(Cl)cc1
- half-life [3]: 0.7 h
- bioavailability [4]: 1.3%
- AUC/dose (Mus musculus [5]): < 0.01 µM·kg·h/mg
- pIC50 [1]: 8.00
- pIC50 [2]: 6.52
- clearance [6]: 105 mL/min/kg
- Vd [7]: 5.6 L/kg

SMILES: C[C@H](NC(=O)CCN1CCC(c2ccccc2)CC1)c1ccc(Br)cc1
- pIC50 [1]: 7.70

SMILES: O=C(CCN1CCC(c2ccccc2)CC1)NC(c1ccc(Cl)cc1)C(F)(F)F (centres undefined)
- pIC50 [1]: 7.85

SMILES: C[C@@H](c1ccc(-c2ccccc2)cc1)[C@H](NC(=O)C(C)(C)N)C(=O)NC(c1ccc(Cl)cc1)C(F)F (mixture of isomers)
- pIC50 [1]: 8.18
- pIC50 [2]: 6.34

SMILES: C[C@@H](c1ccc(-c2ccccc2)cc1)[C@H](N)C(=O)NC(c1ccncc1)c1ccc(Cl)cc1 (mixture of isomers)
- pIC50 [1]: 8.85
- pIC50 [2]: 6.97

SMILES: O=C(CCN1CCC(c2ccccc2)CC1)NC(c1ccc(Cl)cc1)c1ccc(Cl)cc1
- pIC50 [1]: 8.40
- pIC50 [2]: 7.24

SMILES: C[C@H](NC(=O)[C@@H](NC(=O)C(C)(C)N)[C@@H](C)c1ccc(-c2ccccc2)cc1)c1ccc(Cl)cc1
- pIC50 [1]: 8.64
- pIC50 [2]: 6.70

SMILES: O=C(CCN1CCC(c2ccccc2)CC1)N1CCC[C@H]1c1nc2cc(Cl)c(Cl)cc2[nH]1
- pIC50 [2]: < 5.00

From ChEMBL document CHEMBL1938250, “The discovery of non-benzimidazole and brain-penetrant prolylcarboxypeptidase inhibitors” (Bioorg Med Chem Lett, 2012)
